# Assay results gathered from unrelated publications.
# Each line is one published result; the experiments were not run side by side.
# Target: Calcium/calmodulin-dependent protein kinase type IV (CAMK4, Homo sapiens, UniProt Q16566)
# One construct used (Q16566 1-473): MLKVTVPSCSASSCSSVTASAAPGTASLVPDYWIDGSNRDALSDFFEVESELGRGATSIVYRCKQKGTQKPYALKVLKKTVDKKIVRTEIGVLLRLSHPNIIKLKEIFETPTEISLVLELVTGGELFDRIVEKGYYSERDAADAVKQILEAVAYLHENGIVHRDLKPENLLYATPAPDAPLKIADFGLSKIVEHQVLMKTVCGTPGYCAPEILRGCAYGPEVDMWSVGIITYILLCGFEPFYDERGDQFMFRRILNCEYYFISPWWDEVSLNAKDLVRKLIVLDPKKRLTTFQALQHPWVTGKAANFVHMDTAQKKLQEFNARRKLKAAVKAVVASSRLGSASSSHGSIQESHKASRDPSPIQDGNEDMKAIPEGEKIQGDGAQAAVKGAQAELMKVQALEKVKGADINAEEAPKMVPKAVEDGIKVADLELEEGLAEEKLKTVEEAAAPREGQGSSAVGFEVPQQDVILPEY
SMILES,observed,technique,tested at,remaining binding
Cn1nc(C(F)(F)F)cc1-c1cnc(N2CCc3cc(S(=O)(=O)Nc4c(F)cc(Cl)cc4F)cc(N4CCCC4=O)c32)nc1,cell-free assay,competition with immobilised ligand,1 µM,100%
Cc1cnc(Nc2ccc(C(=O)N3CCC(N4CCCC4)CC3)cc2)nc1-c1cc2ccccc2s1,binding,competition with immobilised ligand,1 µM,100%
COc1ccnn2ncc(-c3ccnc(N(C)C)n3)c12,binding,,1 µM,100%
FC(F)(F)Oc1cccc(-c2cnc3ccc(-c4ccncc4)nn23)c1,cell-free assay,competition with immobilised ligand,5 µM,100%
O=C(c1ccc(Nc2ncc(Cl)c(-c3ccc(Cl)s3)n2)cc1)N1CCC(N2CCCC2)CC1,binding,competition with immobilised ligand,1 µM,100%
N[C@@H]1CCN(c2nccc(-c3cnn4ncccc34)n2)C1,binding,,1 µM,100%
C=CC(=O)N1CCC(C(=O)NCC(=O)N2CCN(c3nc(-c4cnc(N)nc4C(F)F)nc(N4CCOCC4)n3)CC2)CC1,binding,competition with immobilised ligand,1 µM,86%
F[C@@H]1CCN(c2nccc(-c3cnn4ncccc34)n2)C1,binding,,1 µM,79%
CCOC(=O)c1cc2cc(-c3cc(C(=O)NCc4ccc(C(=O)O)cc4)nn3C)ccc2[nH]1,cell-free assay,competition with immobilised ligand,0.1 µM,95%
C[C@H]1CCN(c2nccc(-c3cnn4ncccc34)n2)C1,binding,,1 µM,90%
COc1ncc2cc3ccccc3nc2c1C#N,cell-free assay,competition with immobilised ligand,5 µM,93%
CNC(=O)[C@@H]1CC[C@@H](n2c(-c3ccc4cnccc4c3)nc3ccc(C(=O)NCc4cccc(C(N)=O)c4)cc32)C1,binding,competition with immobilised ligand,1 µM,100%
CN(C)c1ncc(F)c(-c2cnn3ncccc23)n1,binding,,1 µM,100%
COc1ccc2c(O[C@@H]3C[C@H]4C(=O)N[C@]5(C(=O)O)CC5/C=C\CCCCC[C@H](NC(=O)OC5CCCC5)C(=O)N4C3)cc(-c3csc(NC(=O)C(C)C)n3)nc2c1C (stereo partly shown),cell-free assay,competition with immobilised ligand,1 µM,95%
O=C(NCCCN1CCOCC1)c1ccc(Nc2nccc(-c3cc4ccccc4s3)n2)cc1,binding,competition with immobilised ligand,1 µM,100%
Cc1c(NC(=O)c2cc(C(N)=O)nc3cc(F)ccc23)c(C(F)(F)F)nn1Cc1ccc(C(C)(C)C)cc1,cell-free assay,competition with immobilised ligand,1 µM,90%
COc1cnc(Nc2cccc(S(N)(=O)=O)c2)nc1N1CCN(c2ccccc2)C(=O)C1,binding,competition with immobilised ligand,1 µM,100%
CN(C)c1nccc(-c2cnn3ncccc23)n1,binding,,1 µM,100%
C[C@H](c1ccnc(Nc2nc3ccc(-c4cc(N(C)C)ncn4)cc3[nH]2)c1)N1CCN(C(=O)CC(F)(F)F)CC1,cell-free assay,competition with immobilised ligand,0.1 µM,100%
c1cncc(-c2cccc(Nc3nccc(NC4CCCCC4)n3)c2)c1,binding,competition with immobilised ligand,10 µM,100%
CC1=C(C#N)[C@@H](c2ccc3[nH]nc(C)c3c2)C(C#N)=C(c2ccc(Cl)cc2)N1,cell-free assay,competition with immobilised ligand,1 µM,31.8%
O=C(NCC1CCOCC1)c1n[nH]cc1NC(=O)c1c(F)cccc1F,binding,competition with immobilised ligand,1 µM,100%
